In ChEMBL document CHEMBL5649170, “Sustained microglial depletion with CSF1R inhibitor impairs parenchymal plaque development in an Alzheimer's disease model” (Nat Commun, 2019):
Calls of active or inactive are those of the source. No cut-off for these calls is given here.

Experiments:
Mus musculus [1] = assay: Antialzheimer activity in 5XFAD mouse assessed as amyloidbeta42 level in detergent insoluble thalamus fraction measured per microgram protein at 1200 ppm administered as rodent chow starting from 1.5 months and measured after 7 months by ELISA (reference value: 905.886 to 11631931 pg); format: functional; conditions: route po, time 5.5 months, 4015 h
Ephrin type-B receptor 1 = Ephrin type-B receptor 1 (Homo sapiens, UniProt P54762); assay: Inhibition of EPHB1 (unknown origin)
Ephrin type-B receptor 1, sequence (P54762 whole entry): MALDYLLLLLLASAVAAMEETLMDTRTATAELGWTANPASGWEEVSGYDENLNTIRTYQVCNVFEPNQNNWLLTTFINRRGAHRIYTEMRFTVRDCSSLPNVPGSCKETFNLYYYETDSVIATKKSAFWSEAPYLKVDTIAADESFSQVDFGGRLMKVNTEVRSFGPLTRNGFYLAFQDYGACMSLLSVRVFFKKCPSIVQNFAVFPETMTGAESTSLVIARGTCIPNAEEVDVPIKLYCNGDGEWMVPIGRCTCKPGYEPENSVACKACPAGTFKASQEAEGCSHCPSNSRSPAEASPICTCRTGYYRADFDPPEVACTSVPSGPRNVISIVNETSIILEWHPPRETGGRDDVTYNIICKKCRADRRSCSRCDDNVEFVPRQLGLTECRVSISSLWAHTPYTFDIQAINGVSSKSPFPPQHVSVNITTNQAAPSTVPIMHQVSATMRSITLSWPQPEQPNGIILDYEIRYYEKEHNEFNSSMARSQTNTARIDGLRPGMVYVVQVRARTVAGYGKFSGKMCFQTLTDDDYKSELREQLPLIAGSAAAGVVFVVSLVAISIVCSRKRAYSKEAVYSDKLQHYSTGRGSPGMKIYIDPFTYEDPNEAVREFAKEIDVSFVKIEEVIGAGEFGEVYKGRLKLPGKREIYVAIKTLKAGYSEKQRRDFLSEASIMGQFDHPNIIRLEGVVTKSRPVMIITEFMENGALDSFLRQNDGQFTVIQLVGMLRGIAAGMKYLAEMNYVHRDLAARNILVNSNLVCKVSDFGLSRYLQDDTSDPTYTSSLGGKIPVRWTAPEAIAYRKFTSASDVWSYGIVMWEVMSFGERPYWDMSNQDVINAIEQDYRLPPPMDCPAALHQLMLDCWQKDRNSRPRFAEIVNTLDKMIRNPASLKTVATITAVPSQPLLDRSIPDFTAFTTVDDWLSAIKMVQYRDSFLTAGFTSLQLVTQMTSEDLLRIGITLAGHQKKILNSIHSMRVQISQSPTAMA

[2] = Effect on Dynll1 gene expression in wildtype mouse hippocampus assessed as percent change in Reads Per kilo base per Million mapped reads at 1200 ppm administered as rodent chow starting from 1.5 months and measured after 7 months by RNA-Seq analysis (reference value: 83.247 to 113.338 %); format: functional; conditions: route po, time 5.5 months, 4015 h
[3] = Clearance in female rat at 1.13 mg/kg, iv administered as single dose; format: ADME, organism-based; conditions: in vivo
[4] = AUC (0 to infinity) in male rat at 45 mg/kg, po administered as single dose via gavage; format: ADME, organism-based; conditions: in vivo
[5] = target: Serine/threonine-protein kinase PAK 5 (Homo sapiens, UniProt Q9P286); assay: Inhibition of PAK7 (unknown origin)
[6] = Effect on Spi1 gene expression in 5XFAD mouse cortex at 1200 ppm administered as rodent chow starting from 1.5 months and measured after 7 months by RNA-Seq analysis (reference value: 1.689 to 2.928 RPKM); format: functional; conditions: route po, time 5.5 months, 4015 h
[7] = target: Tyrosine-protein kinase receptor UFO (Homo sapiens, UniProt P30530); assay: Inhibition of AXL (unknown origin)
Tyrosine-protein kinase receptor UFO, sequence (P30530 whole entry): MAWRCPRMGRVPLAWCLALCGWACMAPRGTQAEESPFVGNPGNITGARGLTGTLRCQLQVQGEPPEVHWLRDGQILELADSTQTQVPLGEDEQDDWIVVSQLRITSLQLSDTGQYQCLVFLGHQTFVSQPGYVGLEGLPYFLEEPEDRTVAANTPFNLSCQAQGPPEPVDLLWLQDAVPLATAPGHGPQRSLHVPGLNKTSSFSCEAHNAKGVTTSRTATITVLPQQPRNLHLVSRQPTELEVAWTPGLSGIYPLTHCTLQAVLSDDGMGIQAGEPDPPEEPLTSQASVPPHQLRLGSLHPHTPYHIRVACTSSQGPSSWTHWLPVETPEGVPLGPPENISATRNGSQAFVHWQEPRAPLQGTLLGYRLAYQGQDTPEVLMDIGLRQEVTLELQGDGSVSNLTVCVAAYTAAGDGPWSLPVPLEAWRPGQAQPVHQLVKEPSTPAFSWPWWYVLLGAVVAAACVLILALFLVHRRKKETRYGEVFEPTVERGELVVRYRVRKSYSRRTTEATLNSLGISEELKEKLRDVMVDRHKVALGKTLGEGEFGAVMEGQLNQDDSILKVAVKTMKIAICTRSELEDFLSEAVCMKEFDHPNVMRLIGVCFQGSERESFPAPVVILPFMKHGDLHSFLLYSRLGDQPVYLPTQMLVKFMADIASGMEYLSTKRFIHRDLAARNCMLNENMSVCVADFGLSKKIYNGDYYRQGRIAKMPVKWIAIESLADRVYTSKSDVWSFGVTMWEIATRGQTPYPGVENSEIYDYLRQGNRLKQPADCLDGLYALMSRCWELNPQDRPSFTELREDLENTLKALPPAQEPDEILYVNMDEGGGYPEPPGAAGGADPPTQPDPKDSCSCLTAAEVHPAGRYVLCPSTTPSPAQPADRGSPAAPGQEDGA

[8] = target: Serine/threonine-protein kinase PLK1 (Homo sapiens, UniProt P53350); assay: Inhibition of PLK1 (unknown origin)
Serine/threonine-protein kinase PLK1, sequence (P53350 whole entry): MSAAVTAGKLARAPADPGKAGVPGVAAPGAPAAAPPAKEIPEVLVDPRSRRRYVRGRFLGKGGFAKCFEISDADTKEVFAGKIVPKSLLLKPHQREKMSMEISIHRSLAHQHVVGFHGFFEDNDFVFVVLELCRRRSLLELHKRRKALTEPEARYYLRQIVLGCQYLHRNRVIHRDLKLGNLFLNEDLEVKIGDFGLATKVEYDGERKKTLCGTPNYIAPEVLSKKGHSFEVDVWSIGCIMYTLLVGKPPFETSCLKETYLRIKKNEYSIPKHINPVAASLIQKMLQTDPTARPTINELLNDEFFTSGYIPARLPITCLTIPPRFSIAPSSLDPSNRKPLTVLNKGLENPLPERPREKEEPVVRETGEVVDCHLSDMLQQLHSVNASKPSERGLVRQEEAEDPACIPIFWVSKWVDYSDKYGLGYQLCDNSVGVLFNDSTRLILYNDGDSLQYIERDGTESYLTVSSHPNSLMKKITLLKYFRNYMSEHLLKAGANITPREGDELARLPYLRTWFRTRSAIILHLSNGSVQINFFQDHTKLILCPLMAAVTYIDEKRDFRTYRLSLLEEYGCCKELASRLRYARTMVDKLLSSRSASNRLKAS

Mus musculus [9] = assay: Antialzheimer activity in 5XFAD mouse assessed as number of open arm entries at 1200 ppm administered as rodent chow for 10 to 24 weeks by Elevated plus maze test (reference value: 10 to 33); format: functional; conditions: route po, time 10-24 weeks
Mus musculus [10] = assay: Prevention of Cacnb4 gene downregulation in 5XFAD mouse hippocampus at 1200 ppm administered as rodent chow starting from 1.5 months and measured after 7 months by Nanostring analysis; format: functional, tissue-based; conditions: route po, time 5.5 months
[11] = target: Homeodomain-interacting protein kinase 4 (Homo sapiens, UniProt Q8NE63); assay: Inhibition of HIPK4 (unknown origin)
[12] = target: Serine/threonine-protein kinase Sgk3 (Homo sapiens, UniProt Q96BR1); assay: Inhibition of SGKL (unknown origin)
[13] = target: Cyclin-dependent kinase 1/cyclin B1 (Homo sapiens, UniProt P06493); assay: Inhibition of CDK1/CyclinB (unknown origin); format: protein-complex assay
[14] = target: Vascular endothelial growth factor receptor 2 (Homo sapiens, UniProt P35968); assay: Inhibition of KDR (unknown origin)
Vascular endothelial growth factor receptor 2, sequence (P35968 whole entry, canonical isoform): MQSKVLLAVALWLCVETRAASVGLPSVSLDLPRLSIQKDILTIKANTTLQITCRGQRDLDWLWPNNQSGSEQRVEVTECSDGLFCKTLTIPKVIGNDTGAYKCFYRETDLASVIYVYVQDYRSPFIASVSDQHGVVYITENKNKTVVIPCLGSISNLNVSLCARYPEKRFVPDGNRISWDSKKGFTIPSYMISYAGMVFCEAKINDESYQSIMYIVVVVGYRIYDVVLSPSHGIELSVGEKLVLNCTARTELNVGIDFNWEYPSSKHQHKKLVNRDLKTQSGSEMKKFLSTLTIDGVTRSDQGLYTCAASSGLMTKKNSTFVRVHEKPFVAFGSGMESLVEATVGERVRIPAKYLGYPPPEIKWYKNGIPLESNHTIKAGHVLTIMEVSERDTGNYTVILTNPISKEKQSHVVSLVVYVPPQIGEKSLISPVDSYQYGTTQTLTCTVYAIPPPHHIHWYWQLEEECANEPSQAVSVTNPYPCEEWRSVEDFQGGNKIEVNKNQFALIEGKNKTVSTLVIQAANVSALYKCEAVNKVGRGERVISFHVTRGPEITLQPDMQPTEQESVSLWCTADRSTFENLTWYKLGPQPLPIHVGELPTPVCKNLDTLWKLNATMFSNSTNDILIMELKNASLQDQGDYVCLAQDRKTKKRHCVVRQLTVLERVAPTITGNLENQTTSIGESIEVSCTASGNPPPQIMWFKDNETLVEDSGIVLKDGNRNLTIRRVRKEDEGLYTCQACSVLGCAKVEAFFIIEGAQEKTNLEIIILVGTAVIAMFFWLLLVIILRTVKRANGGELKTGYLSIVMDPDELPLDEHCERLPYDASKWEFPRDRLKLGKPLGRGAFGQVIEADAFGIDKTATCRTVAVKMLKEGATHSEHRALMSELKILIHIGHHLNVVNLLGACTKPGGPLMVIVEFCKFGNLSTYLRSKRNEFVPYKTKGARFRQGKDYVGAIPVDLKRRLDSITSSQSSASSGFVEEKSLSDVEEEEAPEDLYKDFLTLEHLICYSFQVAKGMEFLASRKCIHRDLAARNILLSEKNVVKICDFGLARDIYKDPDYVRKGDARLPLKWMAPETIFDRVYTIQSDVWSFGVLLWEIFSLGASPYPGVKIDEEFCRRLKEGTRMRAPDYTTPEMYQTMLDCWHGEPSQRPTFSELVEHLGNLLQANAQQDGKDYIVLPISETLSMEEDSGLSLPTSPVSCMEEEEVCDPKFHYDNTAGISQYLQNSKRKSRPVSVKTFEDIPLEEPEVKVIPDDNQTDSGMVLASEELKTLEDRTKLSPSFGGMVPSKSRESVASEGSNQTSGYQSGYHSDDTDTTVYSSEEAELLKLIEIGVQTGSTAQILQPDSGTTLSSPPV

[15] = target: Casein kinase I isoform epsilon (Homo sapiens, UniProt P49674); assay: Inhibition of CSNK1E (unknown origin)
Casein kinase I isoform epsilon, sequence (P49674 whole entry, canonical isoform): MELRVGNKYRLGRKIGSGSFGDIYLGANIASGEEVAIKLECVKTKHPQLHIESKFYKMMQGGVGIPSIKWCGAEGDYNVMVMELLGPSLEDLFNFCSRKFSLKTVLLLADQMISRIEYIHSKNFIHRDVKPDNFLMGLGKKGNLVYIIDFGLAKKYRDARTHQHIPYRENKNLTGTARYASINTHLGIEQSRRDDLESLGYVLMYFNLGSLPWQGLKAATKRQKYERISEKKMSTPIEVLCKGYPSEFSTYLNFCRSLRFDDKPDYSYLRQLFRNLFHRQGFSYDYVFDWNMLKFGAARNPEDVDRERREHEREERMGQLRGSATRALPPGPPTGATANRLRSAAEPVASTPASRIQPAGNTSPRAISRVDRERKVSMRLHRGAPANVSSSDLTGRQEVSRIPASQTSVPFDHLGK

Mus musculus [16] = assay: Antialzheimer activity in 5XFAD mouse assessed as number of Thio-S positive plaques per FOV in somatosensory cortex at 1200 ppm administered as rodent chow starting from 1.5 months and measured after 7 months by Thio-S staining based confocal microscopic analysis (reference value: 22 to 106); format: functional; conditions: route po, time 5.5 months, 4015 h
Mus musculus [17] = assay: Antialzheimer activity in 5XFAD mouse assessed as number of Iba positive cells per FOV in somatosensory cortex at 1200 ppm administered as rodent chow starting from 1.5 months and measured after 7 months (reference value: 335 to 848); format: functional; conditions: route po, time 5.5 months, 4015 h
[18] = target: Ribosomal protein S6 kinase alpha-6 (Homo sapiens, UniProt Q9UK32); assay: Inhibition of RPS6KA6 (unknown origin)
Mus musculus [19] = assay: Antialzheimer activity in 5XFAD mouse assessed as number of Iba positive cells per FOV in microglia at 1200 ppm administered as rodent chow for 5 days by DAPI staining based immunolabeling analysis (reference value: 119 to 154); format: functional; conditions: route po, time 5 day
Ephrin type-A receptor 1 = Ephrin type-A receptor 1 (Homo sapiens, UniProt P21709); assay: Inhibition of EPHA1 (unknown origin)
Mus musculus [20] = assay: Antialzheimer activity in 5XFAD mouse assessed as average plaque volume in somatosensory cortex at 1200 ppm administered as rodent chow starting from 1.5 months and measured after 7 months by Thio-S staining based confocal microscopic analysis (reference value: 711.144 to 2878.724 microm3); format: functional; conditions: route po, time 5.5 months, 4015 h
Aurora kinase B = Aurora kinase B (Homo sapiens, UniProt Q96GD4); assay: Inhibition of AURKB (unknown origin)
Aurora kinase B, sequence (Q96GD4 whole entry): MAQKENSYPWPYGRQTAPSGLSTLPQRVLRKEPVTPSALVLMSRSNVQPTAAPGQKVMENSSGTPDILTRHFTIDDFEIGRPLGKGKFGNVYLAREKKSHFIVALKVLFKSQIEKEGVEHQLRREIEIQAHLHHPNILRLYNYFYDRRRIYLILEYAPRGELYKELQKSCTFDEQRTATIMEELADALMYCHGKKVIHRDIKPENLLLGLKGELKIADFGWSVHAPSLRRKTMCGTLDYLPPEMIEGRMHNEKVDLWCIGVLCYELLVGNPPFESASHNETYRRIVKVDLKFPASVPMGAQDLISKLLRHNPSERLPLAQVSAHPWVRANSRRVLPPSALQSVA

Mus musculus [21] = assay: Prevention of Tmem119 gene upregulation in 5XFAD mouse hippocampus at 1200 ppm administered as rodent chow starting from 1.5 months and measured after 7 months by Nanostring analysis; format: functional, tissue-based; conditions: route po, time 5.5 months
[22] = target: Inhibitor of nuclear factor kappa-B kinase subunit alpha (Homo sapiens, UniProt O15111); assay: Inhibition of CHUK (unknown origin)
Mus musculus [23] = assay: Prevention of C1qc gene upregulation in 5XFAD mouse hippocampus at 1200 ppm administered as rodent chow starting from 1.5 months and measured after 7 months by Nanostring analysis; format: functional, tissue-based; conditions: route po, time 5.5 months
Mus musculus [24] = assay: Antialzheimer activity in 5XFAD mouse assessed as number of entries to perimeter zone at 1200 ppm administered as rodent chow for 10 to 24 weeks by Open field test (reference value: 22 to 55); format: functional; conditions: route po, time 10-24 weeks
[25] = Half-life in male rat at 1.13 mg/kg, iv administered as single dose; format: ADME, organism-based; conditions: in vivo
[26] = target: Serine/threonine-protein kinase D3 (Homo sapiens, UniProt O94806); assay: Inhibition of PRKCN (unknown origin)
[27] = target: Maternal embryonic leucine zipper kinase (Homo sapiens, UniProt Q14680); assay: Inhibition of MELK (unknown origin)
[28] = target: Tyrosine-protein kinase CSK (Homo sapiens, UniProt P41240); assay: Inhibition of CSK (unknown origin)
[29] = AUC (0 to infinity) in female rat at 45 mg/kg, po administered as single dose via gavage; format: ADME, organism-based; conditions: in vivo
[30] = target: Phosphorylase b kinase gamma catalytic chain, liver/testis isoform (Homo sapiens, UniProt P15735); assay: Inhibition of PHKG2 (unknown origin)
Phosphorylase b kinase gamma catalytic chain, liver/testis isoform, sequence (P15735 whole entry, canonical isoform): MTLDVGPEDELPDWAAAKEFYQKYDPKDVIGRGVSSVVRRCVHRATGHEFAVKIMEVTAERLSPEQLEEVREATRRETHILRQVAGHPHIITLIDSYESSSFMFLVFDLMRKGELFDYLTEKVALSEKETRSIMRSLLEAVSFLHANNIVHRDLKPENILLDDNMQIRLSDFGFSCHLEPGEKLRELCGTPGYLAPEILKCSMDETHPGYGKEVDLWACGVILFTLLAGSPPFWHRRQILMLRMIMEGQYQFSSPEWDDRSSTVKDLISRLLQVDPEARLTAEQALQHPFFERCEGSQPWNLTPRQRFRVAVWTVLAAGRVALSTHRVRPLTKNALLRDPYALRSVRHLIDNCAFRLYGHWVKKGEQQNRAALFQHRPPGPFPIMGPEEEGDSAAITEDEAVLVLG

[31] = Effect on Cst7 gene expression in 5XFAD mouse thalamus at 1200 ppm administered as rodent chow starting from 1.5 months and measured after 7 months by RNA-Seq analysis (reference value: 9.686 to 22.113 RPKM); format: functional; conditions: route po, time 5.5 months, 4015 h
[32] = target: Serine/threonine-protein kinase BRSK1 (Homo sapiens, UniProt Q8TDC3); assay: Inhibition of BRSK1 (unknown origin)
Mus musculus [33] = assay: Antialzheimer activity in 5XFAD mouse assessed as average plaque volume in somatosensory cortex at 75 ppm administered as rodent chow starting from 1.5 months and measured after 5 months by immunolabeling based confocal microscopic analysis (reference value: 871.142 to 1628.317 microm3); format: functional; conditions: route po, time 3.5 months, 2555 h
How it was run: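 5xFAD mice fed PLX3397 at 75 ppm in AIN-76A chow from 1.5 to 5 months of age; retrosplenial and somatosensory cortex sections stained with Thio-S and immunolabeled for IBA1; confocal imaging, IBA1+ cells and plaques quantified per region; two-tailed independent t-test, n = 4–5 per group, mean ± SEM.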

## COc1ncc(F)cc1CNc1ccc(Cc2c[nH]c3ncc(C)cc23)c(F)n1 [PLX-5622]
Mus musculus [1]
  Flu intensity: 4280.692 a.u.
Ephrin type-B receptor 1
  IC50: > 1000 nM
[2]
  Activity: 101.141%
[3]
  clearance: 3.7 mL/min/kg
[4]
  AUC(0-inf): 99.6 µg·h/mL
[5]
  IC50: > 1000 nM
[6]
  Activity: 0.13 RPKM
[7]
  IC50: > 1000 nM
[8]
  IC50: > 1000 nM
Mus musculus [9]
  Activity: 15
Mus musculus [10]
  Activity: Active
[11]
  IC50: > 1000 nM
[12]
  IC50: > 1000 nM
[13]
  IC50: > 1000 nM
[14]
  IC50: 1100 nM
[15]
  IC50: > 1000 nM
Mus musculus [16]
  Activity: 2
Mus musculus [17]
  Activity: 0
[18]
  IC50: > 1000 nM
Mus musculus [19]
  Activity: 1
Ephrin type-A receptor 1
  IC50: > 1000 nM
Mus musculus [20]
  Activity: 66.975 um3
Aurora kinase B
  IC50: > 1000 nM
Mus musculus [21]
  Activity: Active
[22]
  IC50: > 1000 nM
Mus musculus [23]
  Activity: Active
Mus musculus [24]
  Activity: 7
[25]
  half-life: 2.3 h
[26]
  IC50: > 1000 nM
[27]
  IC50: > 1000 nM
[28]
  IC50: > 1000 nM
[29]
  AUC(0-inf): 181 µg·h/mL
[30]
  IC50: > 1000 nM
[31]
  Activity: 0.096 RPKM
[32]
  IC50: > 1000 nM

## FC(F)(F)c1ccc(CNc2ccc(Cc3c[nH]c4ncc(Cl)cc34)cn2)cn1 [PEXIDARTINIB]
Mus musculus [33]
  Activity: 628.64 um3
